Active and inactive are the calls of the source. The calls are words filed in the database; no cut-off is given here.
How the values were obtained:
[1] = Chemical stability of the compound assessed as formation of prostaglandin A2 at 6.31 x 10^-4 M at pH 3.50 at 25 degC by HPLC analysis; assay type: physicochemical; conditions: buffer, pH 3.5, 631 µM
Procedure, shortened: (§1)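 Ketal incubated at 25 ± 0.5 °C, pH 2.0–6.5, in 0.1 M buffers (HCl, chloroacetic, acetic, succinic, phosphoric) with ionic strength set to 0.10 M by KCl. Initial ketal was 0.25 mg/mL at pH 2.0–3.5 and 0.50 mg/mL at pH 4.5–6.5. Timed aliquots were EtOAc-extracted for HPLC at 263 nm, quantified by peak-area ratios against calibration mixtures, and first-order rate constants fitted.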

[2] = Chemical stability of the compound assessed as formation of prostaglandin A2 at 12.61 x 10^-4 M at pH 4.53 at 25 degC by HPLC analysis; assay type: physicochemical; conditions: buffer, pH 4.53, 1261 µM; procedure, shortened: as §1
[3] = Chemical stability of the compound assessed as formation of prostaglandin A2 at pH 2.08; assay type: physicochemical; conditions: buffer
[4] = Chemical stability of the compound assessed as formation of prostaglandin A2 at pH 2.99; assay type: physicochemical; conditions: buffer
[5] = Chemical stability of the compound assessed as formation of prostaglandin A2 at pH 3.50; assay type: physicochemical; conditions: buffer, pH 3.5
[6] = Chemical stability of the compound assessed as formation of prostaglandin A2 at pH 4.53; assay type: physicochemical; conditions: buffer
[7] = Chemical stability of the compound assessed as formation of prostaglandin A2 at pH 5.50; assay type: physicochemical; conditions: buffer, pH 5.5
[8] = Chemical stability of the compound assessed as formation of prostaglandin A2 at pH 6.50; assay type: physicochemical; conditions: buffer, pH 6.5
[9] = Chemical stability of the compound assessed as half life of formation of prostaglandin A2 at pH 2 at 25 degC by HPLC analysis; assay type: physicochemical; conditions: buffer; procedure, shortened: as §1
[10] = Chemical stability of the compound assessed as formation of prostaglandin E2 at 6.31 x 10^-4 M at pH 2.08 at 25 degC by HPLC analysis; assay type: physicochemical; conditions: buffer, pH 2.08, 631 µM; procedure, shortened: as §1
[11] = Chemical stability of the compound assessed as formation of prostaglandin E2 at 6.31 x 10^-4 M at pH 2.99 at 25 degC by HPLC analysis; assay type: physicochemical; conditions: buffer, pH 2.99, 631 µM; procedure, shortened: as §1
[12] = Chemical stability of the compound assessed as formation of prostaglandin E2 at 6.31 x 10^-4 M at pH 3.50 at 25 degC by HPLC analysis; assay type: physicochemical; conditions: buffer, pH 3.5, 631 µM; procedure, shortened: as §1
[13] = Chemical stability of the compound assessed as formation of prostaglandin E2 at 12.61 x 10^-4 M at pH 4.53 at 25 degC by HPLC analysis; assay type: physicochemical; conditions: buffer, pH 4.53, 1261 µM; procedure, shortened: as §1
[14] = Chemical stability of the compound assessed as formation of prostaglandin E2 at 12.61 x 10^-4 M at pH 5.50 at 25 degC by HPLC analysis; assay type: physicochemical; conditions: buffer, pH 5.5, 1261 µM; procedure, shortened: as §1
[15] = Chemical stability of the compound assessed as formation of prostaglandin E2 at 12.61 x 10^-4 M at pH 6.50 at 25 degC by HPLC analysis; assay type: physicochemical; conditions: buffer, pH 6.5, 1261 µM; procedure, shortened: as §1
[16] = Chemical stability of the compound assessed as formation of prostaglandin E2 at pH 2.08 to 6.50 at 25 degC by HPLC analysis; assay type: physicochemical; conditions: buffer; procedure, shortened: as §1
[17] = Chemical stability of the compound assessed as half life of formation of prostaglandin E2 at pH 2 at 25 degC by HPLC analysis; assay type: physicochemical; conditions: buffer; procedure, shortened: as §1
[18] = Drug metabolism assessed as disappearance of compound at pH 3.5 at 25 degC by HPLC analysis; assay type: physicochemical; conditions: read-out: Drug metabolism; procedure, shortened: as §1
Rhesus monkey [19] = experiment: Increase of uterine motility in rhesus monkey at 5.62 mg, po administered on 100th day of pregnancy; assay type: functional, organism-based; conditions: Macaca mulatta
Procedure, shortened: (§2)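 Female rhesus monkeys on day 100 of pregnancy received an oral dose of 5.62 or 16.87 mg in 0.1 M THAM buffer, pH 8.5. Uterine contraction frequency and amplitude (mmHg) were recorded through an open-ended catheter in the amniotic cavity and compared with pretreatment activity.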

Rhesus monkey [20] = experiment: Increase of uterine contractions in rhesus monkey at 5.62 mg, po administered on 100th day of pregnancy; assay type: functional, organism-based; conditions: Macaca mulatta; procedure, shortened: as §2
Rhesus monkey [21] = experiment: Increase of amplitude of uterine contractions in rhesus monkey at 5.62 mg, po administered on 100th day of pregnancy; assay type: functional, Macaca mulatta; procedure, shortened: as §2
Rhesus monkey [22] = experiment: Increase of uterine contractions in rhesus monkey at 16.87 mg, po administered on 100th day of pregnancy; assay type: functional, organism-based; conditions: Macaca mulatta; procedure, shortened: as §2
Rhesus monkey [23] = experiment: Increase of amplitude of uterine contractions in rhesus monkey at 16.87 mg, po administered on 100th day of pregnancy; assay type: functional, organism-based; conditions: Macaca mulatta; procedure, shortened: as §2

CCCCC[C@H](O)/C=C/[C@H]1[C@H](O)CC(=O)[C@@H]1C/C=C\CCCC(=O)O [DINOPROSTONE]
K [1]: 5.8 ×10⁻⁷ /s
K [2]: 3.36 ×10⁻⁷ /s
K [3]: 5.8 ×10⁻⁷ /s
K [4]: 2.8 ×10⁻⁷ /s
K [5]: 2.3 ×10⁻⁷ /s
K [6]: 3.1 ×10⁻⁷ /s
K [7]: 4 ×10⁻⁷ /s
K [8]: 5.3 ×10⁻⁷ /s
t1/2 [9]: 336 h

CCCCC[C@H](O)/C=C/[C@H]1[C@H](O)CC2(OCCO2)[C@@H]1C/C=C\CCCC(=O)O
K [10]: 1.93 ×10⁻⁴ /s
K [11]: 2.29 ×10⁻⁵ /s
K [12]: 5.78 ×10⁻⁶ /s
K [13]: 7.61 ×10⁻⁷ /s
K [14]: 1.71 ×10⁻⁷ /s
K [15]: 2.58 ×10⁻⁸ /s
K [16]: 2.24 ×10⁻² /s/M
t1/2 [17]: 1 h
degraded [18]: 70%
Activity (Rhesus monkey [19]): Active
Activity (Rhesus monkey [20]): Active
Activity (Rhesus monkey [21]): 7 mmHg
Activity (Rhesus monkey [22]): Active
Activity (Rhesus monkey [23]): Active

Reference: ChEMBL document CHEMBL3272050, “Prostaglandin prodrugs. 5.1 Prostaglandin E2 ethylene ketal” (J Med Chem, 1977)
